In brackets after ≈: the same amount, converted by molar mass. Activity calls are given as the source filed them. No cut-off for these calls is given here. *1 amine or outer side, *2 acyl side, *3 side chain or, on linkers, in order; H or OH if unused. Where a SMILES comes first, the peptide text is derived from it. Bridges are numbered along the chain shown (N, C = ends). [ ]: non-standard residue; d: D form. The star is where a group is joined. pTerphenylCO(4''-OnC5H11) = CCCCCOc1ccc(-c2ccc(-c3ccc(C(=O)*)cc3)cc2)cc1; Orn(4R-OH,5R-OH) = O=C([C@H](C[C@@H](O)[C@@H](O)N[*:3])N[*:1])[*:2]; hTyr(3S-OH,4S-OH) = N[C@H](C(=O)O)[C@H](O)[C@@H](O)c1ccc(O)cc1; Pro(3S-OH,4S-Me) = C[C@H]1CN[C@H](C(=O)O)[C@H]1O; Hyp = O=C(O)[C@@H]1C[C@@H](O)CN1
Legend:
Candida albicans [1] = test: Antimicrobial activity against Candida albicans isolate C after 48 hrs by Etest; assay type: functional
Method in brief: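 Etest on RPMI 1640 agar with 2% glucose, run per the manufacturer's instructions. Index and control clinical blood isolates were tested in parallel.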

Candida albicans [2] = test: Antimicrobial activity against Candida albicans isolate R after 48 hrs by Etest; assay type: functional
Method in brief: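 Etest on RPMI 1640 agar with 2% glucose, performed according to the manufacturer's recommendations.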

Candida albicans [3] = test: Antimicrobial activity against Candida albicans isolate C at 0.003 ug/ml after 48 hrs by agar dilution method; assay type: functional, organism-based
Method in brief: (§1)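 Sabouraud agar wells contained caspofungin 0, 0.5, 1 or 2 µg/ml, or anidulafungin 0, 0.003, 0.125 or 0.5 µg/ml. Isolates were subcultured 2 days on CHROMagar. Suspensions of 1–5 × 10^6 CFU/ml in sterile water were diluted 1,500-fold, and 5 µl (about 3–15 cells) was spread per well. Growth was scored.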

Candida albicans [4] = test: Antimicrobial activity against Candida albicans isolate S at 25 ug/ml grown on RPMI 1640 medium after 48 hrs by disk diffusion method; assay type: functional
Method in brief: (§2)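 Disk diffusion on 90-mm RPMI 1640 with 2% glucose agar or on Mueller-Hinton agar. Plates were swabbed in three directions with a yeast suspension of 1–5 × 10^6 cells/ml. Paper disks (6 mm) held 1, 5 or 25 µg drug. Zone diameters were read at 24 and 48 h; values are means of two experiments.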

Candida albicans [5] = test: Antimicrobial activity against Candida albicans isolate S at 25 ug/ml grown on RPMI 1640 medium after 24 hrs by disk diffusion method; assay type: functional; method in brief: as §2
Candida albicans [6] = test: Antimicrobial activity against Candida albicans isolate C after 48 hrs by EUCAST microdilution method; assay type: functional
Method in brief: (§3)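 EUCAST broth microdilution, plates read spectrophotometrically at 490 nm. MIC is the lowest dilution giving 50% growth inhibition. C. krusei […] control included in each run.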

Candida albicans [7] = test: Antimicrobial activity against Candida albicans isolate R after 48 hrs by microdilution method; assay type: functional
Method in brief: (§4)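 Broth microdilution in microtiter plates, read spectrophotometrically at 490 nm. MIC taken as the lowest drug dilution giving 50% growth inhibition. C. krusei […] run as control in each run. Read at 24 h and 48 h; trailing growth noted at 48 h.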

Candida albicans [8] = test: Antimicrobial activity against Candida albicans isolate S at 1 ug/ml grown on Muller-Hinton agar medium after 48 hrs by disk diffusion method; assay type: functional; method in brief: as §2
Candida albicans [9] = test: Antimicrobial activity against Candida albicans isolate S infected in NMRI mouse assessed as decrease in kidney bacterial burden at 12 mg/kg, ip measured on day 4; assay type: functional, organism-based; parameters: dose 12 mg/kg
Candida albicans [10] = test: Antimicrobial activity against Candida albicans isolate R at 25 ug/ml grown on Muller-Hinton agar medium after 24 hrs by disk diffusion method; assay type: functional; method in brief: as §2
Candida albicans [11] = test: Antimicrobial activity against Candida albicans isolate S at 1 ug/ml grown on Muller-Hinton agar medium after 24 hrs by disk diffusion method; assay type: functional; method in brief: as §2
Candida albicans [12] = test: Antimicrobial activity against Candida albicans isolate R infected in NMRI mouse assessed as decrease in kidney bacterial burden at 12 mg/kg, ip measured on day 4; assay type: functional, organism-based; parameters: dose 12 mg/kg
Method in brief: (§5)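 NMRI mice (26–30 g), seven per group, were inoculated iv on day 0 with C. albicans (1 × 10^5 CFU). They received ip treatment on days 1–3 with anidulafungin 12 mg/kg or fluconazole 50 mg/kg; controls received saline. On day 4, kidneys were homogenised in saline and CFU counted by spot plating of 10-fold dilutions. Results are log10 CFU/ml; detection limit 50 CFU/ml; Mann-Whitney test.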

Candida albicans [13] = test: Antimicrobial activity against Candida albicans isolate C after 24 hrs by microdilution method; assay type: functional; method in brief: as §4
Candida albicans [14] = test: Antimicrobial activity against Candida albicans isolate R after 48 hrs by EUCAST microdilution method; assay type: functional; method in brief: as §3
Candida albicans [15] = test: Antimicrobial activity against Candida albicans isolate R at 0.5 ug/ml after 48 hrs by agar dilution method; assay type: functional, organism-based; method in brief: as §1
Candida albicans [16] = test: Antimicrobial activity against Candida albicans isolate R at 5 ug/ml grown on Muller-Hinton agar medium after 24 hrs by disk diffusion method; assay type: functional; method in brief: as §2
Candida albicans [17] = test: Antimicrobial activity against Candida albicans isolate R at 0.003 ug/ml after 48 hrs by agar dilution method; assay type: functional, organism-based; method in brief: as §1
Candida albicans [18] = test: Antimicrobial activity against Candida albicans isolate S at 25 ug/ml grown on Muller-Hinton agar medium after 24 hrs by disk diffusion method; assay type: functional; method in brief: as §2
Candida albicans [19] = test: Antimicrobial activity against Candida albicans isolate C at 0.5 ug/ml after 48 hrs by agar dilution method; assay type: functional, organism-based; method in brief: as §1
Candida albicans [20] = test: Antimicrobial activity against Candida albicans isolate R after 24 hrs by microdilution method; assay type: functional; method in brief: as §4
Candida albicans [21] = test: Antimicrobial activity against Candida albicans isolate R at 1 ug/ml grown on RPMI 1640 medium after 48 hrs by disk diffusion method; assay type: functional; method in brief: as §2
Candida albicans [22] = test: Antimicrobial activity against Candida albicans isolate S at 1 ug/ml grown on RPMI 1640 medium after 24 hrs by disk diffusion method; assay type: functional; method in brief: as §2
Candida albicans [23] = test: Antimicrobial activity against Candida albicans isolate S at 25 ug/ml grown on Muller-Hinton agar medium after 48 hrs by disk diffusion method; assay type: functional; method in brief: as §2
Candida albicans [24] = test: Antimicrobial activity against Candida albicans isolate R at 5 ug/ml grown on Muller-Hinton agar medium after 48 hrs by disk diffusion method; assay type: functional; method in brief: as §2
Candida albicans [25] = test: Antimicrobial activity against Candida albicans isolate R at 1 ug/ml grown on RPMI 1640 medium after 24 hrs by disk diffusion method; assay type: functional; method in brief: as §2
Candida albicans [26] = test: Antimicrobial activity against Candida albicans isolate R at 25 ug/ml grown on RPMI 1640 medium after 48 hrs by disk diffusion method; assay type: functional; method in brief: as §2
Candida albicans [27] = test: Antimicrobial activity against Candida albicans isolate C after 48 hrs by microdilution method; assay type: functional; method in brief: as §4
Candida albicans [28] = test: Antimicrobial activity against Candida albicans isolate R at 1 ug/ml grown on Muller-Hinton agar medium after 48 hrs by disk diffusion method; assay type: functional; method in brief: as §2
Candida albicans [29] = test: Antimicrobial activity against Candida albicans isolate S at 5 ug/ml grown on Muller-Hinton agar medium after 24 hrs by disk diffusion method; assay type: functional; method in brief: as §2
Candida albicans [30] = test: Antimicrobial activity against Candida albicans isolate S at 5 ug/ml grown on Muller-Hinton agar medium after 48 hrs by disk diffusion method; assay type: functional; method in brief: as §2
Candida albicans [31] = test: Antimicrobial activity against Candida albicans isolate S at 1 ug/ml grown on RPMI 1640 medium after 48 hrs by disk diffusion method; assay type: functional; method in brief: as §2
Candida albicans [32] = test: Antimicrobial activity against Candida albicans isolate S at 5 ug/ml grown on RPMI 1640 medium after 48 hrs by disk diffusion method; assay type: functional; method in brief: as §2
Candida albicans [33] = test: Antimicrobial activity against Candida albicans isolate R at 5 ug/ml grown on RPMI 1640 medium after 48 hrs by disk diffusion method; assay type: functional; method in brief: as §2
Candida albicans [34] = test: Antimicrobial activity against Candida albicans isolate R at 25 ug/ml grown on RPMI 1640 medium after 24 hrs by disk diffusion method; assay type: functional; method in brief: as §2
Candida albicans [35] = test: Antimicrobial activity against Candida albicans isolate S at 5 ug/ml grown on RPMI 1640 medium after 24 hrs by disk diffusion method; assay type: functional; method in brief: as §2
Candida albicans [36] = test: Antimicrobial activity against Candida albicans isolate R at 25 ug/ml grown on Muller-Hinton agar medium after 48 hrs by disk diffusion method; assay type: functional; method in brief: as §2
Candida albicans [37] = test: Antimicrobial activity against Candida albicans isolate R at 5 ug/ml grown on RPMI 1640 medium after 24 hrs by disk diffusion method; assay type: functional; method in brief: as §2
Candida albicans [38] = test: Antimicrobial activity against Candida albicans isolate R at 1 ug/ml grown on Muller-Hinton agar medium after 24 hrs by disk diffusion method; assay type: functional; method in brief: as §2
Candida albicans [39] = test: Antimicrobial activity against Candida albicans isolate S infected in NMRI mouse assessed as decrease in kidney bacterial burden at 50 mg/kg, ip measured on day 4; assay type: functional, organism-based; parameters: dose 50 mg/kg
Candida albicans [40] = test: Antimicrobial activity against Candida albicans isolate R infected in NMRI mouse assessed as decrease in kidney bacterial burden at 50 mg/kg, ip measured on day 4; assay type: functional, organism-based; parameters: dose 50 mg/kg; method in brief: as §5

C[C@@H]1[C@H](O)[C@@H](C)/C=C/C=C/C=C/C=C/C=C/C=C/C=C/[C@H](O[C@@H]2O[C@H](C)[C@@H](O)[C@H](N)[C@@H]2O)C[C@@H]2O[C@](O)(C[C@@H](O)C[C@@H](O)[C@H](O)CC[C@@H](O)C[C@@H](O)CC(=O)O[C@H]1C)C[C@H](O)[C@H]2C(=O)O [AMPHOTERICIN B]
MIC (Candida albicans [1]): 0.125 µg/mL (≈ 0.135 µM)
MIC (Candida albicans [2]): 0.25 µg/mL (≈ 0.271 µM)

CCCCCOc1ccc(-c2ccc(-c3ccc(C(=O)N[C@H]4C[C@@H](O)[C@@H](O)NC(=O)[C@@H]5[C@@H](O)[C@@H](C)CN5C(=O)[C@H]([C@@H](C)O)NC(=O)[C@H]([C@H](O)[C@@H](O)c5ccc(O)cc5)NC(=O)[C@@H]5C[C@@H](O)CN5C(=O)[C@H]([C@@H](C)O)NC4=O)cc3)cc2)cc1 [ANIDULAFUNGIN] ({pTerphenylCO(4''-OnC5H11)}-[Orn(4R-OH,5R-OH)]T[Hyp][hTyr(3S-OH,4S-OH)]T[Pro(3S-OH,4S-Me)]; lactam 1-C)
growth inhibition (GI) (Candida albicans [3]): inactive
MIC (Candida albicans [1]): ≤ 0.002 µg/mL
inhibition zone (IZ) (Candida albicans [4]): 13.8 mm
inhibition zone (IZ) (Candida albicans [5]): 14.9 mm
MIC (Candida albicans [6]): ≤ 0.03 µg/mL
MIC (Candida albicans [7]): 0.25 µg/mL (≈ 0.219 µM)
inhibition zone (IZ) (Candida albicans [8]): 13.9 mm
Activity (Candida albicans [9]): Active
inhibition zone (IZ) (Candida albicans [10]): 6.8 mm
inhibition zone (IZ) (Candida albicans [11]): 13.2 mm
Activity (Candida albicans [12]): inactive
MIC (Candida albicans [13]): 0.015 µg/mL (≈ 0.0132 µM)
MIC (Candida albicans [14]): 0.06 µg/mL (≈ 0.0526 µM)
growth inhibition (GI) (Candida albicans [15]): inactive
inhibition zone (IZ) (Candida albicans [16]): 9.4 mm
growth inhibition (GI) (Candida albicans [17]): inactive
inhibition zone (IZ) (Candida albicans [18]): 12.8 mm
growth inhibition (GI) (Candida albicans [19]): Active
MIC (Candida albicans [20]): 0.5 µg/mL (≈ 0.438 µM)
inhibition zone (IZ) (Candida albicans [21]): 7.8 mm
inhibition zone (IZ) (Candida albicans [22]): 13.7 mm
inhibition zone (IZ) (Candida albicans [23]): 13.1 mm
inhibition zone (IZ) (Candida albicans [24]): 9.9 mm
inhibition zone (IZ) (Candida albicans [25]): 8.5 mm
inhibition zone (IZ) (Candida albicans [26]): 7.1 mm
MIC (Candida albicans [2]): 0.5 µg/mL (≈ 0.438 µM)
MIC (Candida albicans [27]): ≤ 0.015 µg/mL
inhibition zone (IZ) (Candida albicans [28]): 6.8 mm
inhibition zone (IZ) (Candida albicans [29]): 14.2 mm
inhibition zone (IZ) (Candida albicans [30]): 14.6 mm
inhibition zone (IZ) (Candida albicans [31]): 13.2 mm
inhibition zone (IZ) (Candida albicans [32]): 15.7 mm
inhibition zone (IZ) (Candida albicans [33]): 8.8 mm
inhibition zone (IZ) (Candida albicans [34]): 7.7 mm
inhibition zone (IZ) (Candida albicans [35]): 15.9 mm
inhibition zone (IZ) (Candida albicans [36]): 7 mm
inhibition zone (IZ) (Candida albicans [37]): 9.5 mm
inhibition zone (IZ) (Candida albicans [38]): 6.7 mm

OC(Cn1cncn1)(Cn1cncn1)c1ccc(F)cc1F [FLUCONAZOLE]
MIC (Candida albicans [6]): 0.125 µg/mL (≈ 0.408 µM)
MIC (Candida albicans [7]): ≤ 0.125 µg/mL
MIC (Candida albicans [13]): 0.25 µg/mL (≈ 0.816 µM)
MIC (Candida albicans [14]): ≤ 0.125 µg/mL
Activity (Candida albicans [39]): Active
MIC (Candida albicans [20]): ≤ 0.125 µg/mL
Activity (Candida albicans [40]): Active
MIC (Candida albicans [27]): ≤ 0.25 µg/mL

— ChEMBL document CHEMBL1629654, “Breakthrough Aspergillus fumigatus and Candida albicans double infection during caspofungin treatment: laboratory characteristics and implication for susceptibility testing” (2009)
